Screening data as filed in PubChem BioAssay.
TPT1 inh = inhibitors of Candida albicans tRNA 2'-phosphotransferase TPT1. recombinant caTPT1, FP RNA substrate dephosphorylation. inhibition, % at 5 µM. 0.81% of 300,000 active. AID 1962;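 active = inhibition above the mean of all tested compounds plus 3 SD, set per screening campaign, cut at about 24% in these data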;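 also: plate controls were DMSO alone for no effect and ferristatin control at 100 nM for full effect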
Rpn11 block = blocks the human proteasome subunit Rpn11; human 26S proteasome, Ub4-pepOG fluorescence polarization; 20S core pre-blocked with epoxomicin; O00487; calls only at 20 µM; 0.59% of 360,000 active;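 active = inhibition at 20 µM, scaled to each plate's controls, above about 33%, limit read from the data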
Target sequence (O00487 whole entry, looked up): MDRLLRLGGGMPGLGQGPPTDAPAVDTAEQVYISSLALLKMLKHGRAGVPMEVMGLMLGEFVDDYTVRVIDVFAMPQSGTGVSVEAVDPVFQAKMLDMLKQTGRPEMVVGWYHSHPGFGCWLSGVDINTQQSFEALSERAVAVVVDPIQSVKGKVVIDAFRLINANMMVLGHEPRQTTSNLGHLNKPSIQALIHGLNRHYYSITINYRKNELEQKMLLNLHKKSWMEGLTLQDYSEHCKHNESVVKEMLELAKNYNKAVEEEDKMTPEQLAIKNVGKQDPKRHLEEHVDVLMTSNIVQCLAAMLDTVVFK
HNF4A DNA FP = change in binding of human HNF4 alpha to DNA | P41235 | HNF4a-FITC DNA binding, fluorescence polarization, 1 h | activity change, % at 10 µM | 0.3% of 360,000 active | AID 1224865; in the data active = activity change above about 30%, passing the limit was not always enough
CSN deneddyl inh = blocks human CSN-mediated cullin deneddylation. inhibition, % at 12.5 µM. Purified CSN, SCF-Nedd8-OG deneddylation, fluorescence polarization. AID 651999. Q92905. 0.38% of 360,000 active;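 active = pattern-corrected inhibition above about 35%, with an unprinted fluorescence ratio check between 0.5 and 1.5, limit read from the data, passing the limit was not always enough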;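 also: 0% = enzyme with substrate and 100% = substrate without enzyme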
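Schedule: reaction 90 min, room temperature / Assay system: HEK293T-derived human Csn5 enzyme / Input: Csn5 at 0.24 nM final / Measure: inhibition of Csn5 cleavage, % / Control set: substrate-only high control, full reaction low control / Technique: fluorescence polarization of the substrate / Buffer or medium: Tris/NaCl/DTT buffer, pH 7.5 / Reagent: SCFSkp2-Nedd8OG substrate at 10 nM final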
CSN5 deneddyl = Csn5 (human) deneddylation inhibition, single-concentration validation. shares compounds with CSN deneddyl inh. Csn5 deneddylation of SCF-Nedd8OG, fluorescence polarization, 90 min. inhibition, % at 16.6 µM. 62% of 540 active; in the data active = inhibition above about 50%;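 also: 0% = DMSO with enzyme and 100% = no enzyme wells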
MMP-2 counter = counter-screen for CSN deneddylation inhibitors: human MMP-2 inhibition. shares compounds with CSN deneddyl inh. recombinant MMP-2, FRET substrate fluorescence, 60 min. inhibition, % at 16.6 µM. 33% of 540 active. AID 720655;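 active = corrected plate-normalized z-score of 5 or more, or -5 or less, or inhibition of 15% or more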;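 also: plate controls were DMSO wells with enzyme for no effect and buffer wells lacking MMP-2 for full effect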
Thrombin cntr = thrombin (bovine) inhibition, counter-screen for CSN hits | shares compounds with CSN deneddyl inh | 49% of 540 active | inhibition, % at 16.6 µM | bovine thrombin cleavage of Ub4-pepOG, fluorescence polarization;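 active = inhibition at or above a set limit, with a fluorescence interference ratio between 0.5 and a set maximum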
Active calls of the source: *; i = inactive; · = no result given; + = active, no number; ! = not active in a repeat. Only some compounds are listed: those with a hit (about 1.5% of all), similar ones and a draw of the others.

SMILES | TPT1 inh | Rpn11 block | HNF4A DNA FP | CSN deneddyl inh | CSN5 deneddyl | MMP-2 counter | Thrombin cntr
NC(=O)c1ccsc1NC(=O)COC(=O)c1nc(Cl)ccc1Cl | 1 | i | -2 | 4 | · | · | ·
COC(=O)c1ccc2c(c1)C(C)(C)C(/C=C/c1ccc(O)cc1)=[N+]2C | 20 | · | 41* | 48* | 62* | -17 | 35*
COC(=O)c1cc(C)nc2c1C(=O)C(=O)C=C2N1CCOCC1 | -2 | i | 3 | 45* | 28 | 2 | -36
COc1cc(Cl)c(C)cc1NC(=O)c1ccccc1-n1cnnn1 | · | i | 3 | 2 | · | · | ·
CC1C=CC=CC=CC=CC=CC=CC=CC(OC2OC(C)C(O)C(N)C2O)CC2OC(O)(CC(O)CC(O)C(O)CCC(O)CC(O)CC(=O)OC(C)C(C)C1O)CC(O)C2C(=O)O (centres undefined) | · | + | -11 | 39* | 78* | -1 | 15*
CCOc1cc(/C=C2/SC(=S)NC2=O)ccc1OC(=O)c1ccco1 | 5 | i | 24 | 58* | 77* | 15* | 3
O=C1NC(=S)S/C1=C/c1ccc(OC(=O)c2ccco2)cc1 | 17 | · | 44* | 41* | 69* | 19* | 36*
C/C(=N/Nc1ccc([N+](=O)[O-])cc1)c1c[nH]c2ccccc12 | · | · | 70* | 43* | 69* | 3 | 22*
CCc1ccc(N=C2NC(=O)/C(=C/c3cc(Br)c(OCC(=O)O)c(OC)c3)S2)cc1 | -1 | i | -24 | 47* | 77* | 7 | -9
O=C(Nc1ccccc1Cl)c1ccccc1CC(O)(c1ccccc1)c1ccccc1 | · | i | 0 | -2 | · | · | ·
Cc1cc(NC(=O)c2cncc(Br)c2)ccc1NC(=O)c1cc2ccccc2o1 | 0 | i | 22 | 60* | 10 | 16* | -11
COC1C(CO)OC(n2c3c(Cl)cccc3c3c4c(c5c6cccc(Cl)c6[nH]c5c32)C(=O)NC4=O)C(O)C1O (centres undefined) | · | · | 85 | 80* | 197* | -19 | 5
CN1C(=O)C(=O)/C(=C(/O)c2ccc(Br)cc2)C1c1ccccc1F (centres undefined) | -1 | i | 1 | -4 | · | · | ·
COc1ccccc1/C=C1\SC(=S)N(Nc2nc(C)cc(C)n2)C1=O | -1 | i | 1 | 1 | · | · | ·
CC[C@H]1c2[nH]c3ccccc3c2C[C@H]2C(=O)N(c3ccc(F)cc3)C(=O)N21 | -7 | i | 1 | 0 | · | · | ·
O=C(O)c1cc(-c2ccco2)nc2ccc(Br)cc12 | -12 | +! | -39 | 42*! | 81* | 7 | -6
CCCCCCCCCCCCCCCC[n+]1cccc2ccccc21 | -2 | + | 21 | 36* | 65* | 17* | -39
CCCc1ccc(C(O)c2ncc(-c3ccccc3C)[nH]2)cc1 (centres undefined) | · | i | -3 | 0 | · | · | ·
CC(C)(C)c1ccc(Cn2c(=N)n(CC(O)c3ccco3)c3ccccc32)cc1 (centres undefined) | 11 | · | 31 | 68* | 92* | -6 | 2
O=C(CN1C(=O)c2ccccc2C1=O)Nc1cc(C(=O)O)cc(C(=O)O)c1 | -4 | i | -5 | 4 | · | · | ·
O=C1NC(=S)S/C1=C\c1cc(Cl)cc(Cl)c1O | · | · | 28 | 45* | 54* | -3 | 56*
COc1ccc(C(=O)c2ccccc2CN2C(=O)c3ccccc3C2=O)cc1 | · | i | -1 | 3 | · | · | ·
CCOc1ccc(NC(=S)Nc2ccc3nsnc3c2)cc1 | 4 | i | 6 | 44* | 95* | 35* | -24
COc1ccc(NC(=S)Nc2ccc3nsnc3c2)cc1 | -10 | i | -4 | 49* | 94* | 30* | -28
Clc1ccc2nc(-c3cccc(Br)c3)c(Cc3ccccc3)n2c1 | · | i | 11 | 15 | · | · | ·
COc1ccccc1CNC(=O)COC(=O)c1cc(-c2ccco2)nc2ccccc12 | 3 | i | -49 | 49* | · | 12 | 6
O=C1CC(c2ccc3ccccc3c2)NN1 (centres undefined) | · | i | 1 | -5 | · | · | ·
